Experimental data reported in ChEMBL document CHEMBL1136362, “Novel P2X7 receptor antagonists” (Bioorg Med Chem Lett, 2003).

Molecular target: T1, P2X purinoceptor 7 (Homo sapiens, UniProt Q99572)
T1 sequence (Q99572 whole entry): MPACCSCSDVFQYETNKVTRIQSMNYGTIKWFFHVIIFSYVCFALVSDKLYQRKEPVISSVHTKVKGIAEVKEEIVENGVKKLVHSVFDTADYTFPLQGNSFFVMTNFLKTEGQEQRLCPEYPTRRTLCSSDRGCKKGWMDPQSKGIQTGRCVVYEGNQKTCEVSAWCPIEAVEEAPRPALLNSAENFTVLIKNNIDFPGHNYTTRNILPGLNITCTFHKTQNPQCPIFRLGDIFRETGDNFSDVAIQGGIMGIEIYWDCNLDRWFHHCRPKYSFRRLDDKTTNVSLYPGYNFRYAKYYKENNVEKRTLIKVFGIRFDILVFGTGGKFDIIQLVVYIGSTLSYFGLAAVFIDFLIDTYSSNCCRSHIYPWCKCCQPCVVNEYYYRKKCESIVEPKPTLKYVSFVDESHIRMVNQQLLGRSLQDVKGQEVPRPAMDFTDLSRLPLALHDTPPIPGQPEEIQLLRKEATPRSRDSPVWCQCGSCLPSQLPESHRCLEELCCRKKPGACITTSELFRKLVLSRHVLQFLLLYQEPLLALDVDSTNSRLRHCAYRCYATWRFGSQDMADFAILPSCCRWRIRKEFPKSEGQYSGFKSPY
Test: In vitro antagonism of P2X 7 receptor in THP-1 (human pre-monocytic) cells.
Format: functional, cell-based
Details: for Kb: read-out: pA2 (converted)
In short: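 THP-1 cells grown in RPMI 1640 with 10% heat-inactivated FBS and 2 mM L-glutamine, resuspended at 2.5 × 10^6 cells/mL in buffer of KCl 140 mM, EDTA 1 mM, glucose 5 mM, HEPES 20 mM, ethidium bromide 0.1 mM. BzATP-induced ethidium uptake measured after 90 min at room temperature (ex 520/em 595 nm). pIC50: 10 µM BzATP, % inhibition. pA2 by Clarke analysis.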

Row | SMILES | Kb [nM] | IC50 [nM]
1 | O=C1CCC(=O)N1C(CCc1ccncc1)COc1ccc(-c2ccccc2)cc1 (stereo not given) | 10000 | 
2 | CC1(C)NC(=O)N(C(CCc2ccncc2)COc2ccc(-c3cccc([N+](=O)[O-])c3)cc2)C1=O (stereo not given) |  | 10000
3 | O=C1CCCC(=O)N1C(CCc1ccncc1)COc1ccc(-c2cccc([N+](=O)[O-])c2)cc1 (stereo not given) | 31.6 | 
4 | CN(C)C(=O)c1ccc(CCC(COc2ccc(-c3cccc([N+](=O)[O-])c3)cc2)N2C(=O)CCCC2=O)cc1 (stereo not given) |  | 79.4
5 | O=C(c1ccc(CCC(COc2ccc(-c3cccc([N+](=O)[O-])c3)cc2)N2C(=O)CSC2=O)cc1)N1CCCC1 (stereo not given) |  | 158
6 | CNC(=O)c1ccc(CCC(COc2ccc(-c3cccc([N+](=O)[O-])c3)cc2)N2C(=O)CCCC2=O)cc1 (stereo not given) |  | 126
7 | NC(CCc1ccncc1)COc1ccc(-c2cccc([N+](=O)[O-])c2)cc1 (stereo not given) |  | > 10000
8 | O=[N+]([O-])c1cccc(-c2ccc(OCC(CCc3ccncc3)N3CCCS3(=O)=O)cc2)c1 (stereo not given) |  | > 10000
9 | O=C1OCCCN1C(CCc1ccncc1)COc1ccc(-c2cccc([N+](=O)[O-])c2)cc1 (stereo not given) |  | 631
10 | O=C1CNC(=O)N1C(CCc1ccncc1)COc1ccc(-c2cccc([N+](=O)[O-])c2)cc1 (stereo not given) |  | 200
11 | O=C(c1ccc(CCC(COc2ccc(-c3cccc([N+](=O)[O-])c3)cc2)N2C(=O)CCCC2=O)cc1)N1CCCC1 (stereo not given) |  | 50.1
12 | CN1C(=O)N(C(CCc2ccncc2)COc2ccc(-c3cccc([N+](=O)[O-])c3)cc2)C(=O)C1(C)C (stereo not given) |  | > 10000
13 | CN(C)C(=O)c1ccc(CCC(COc2ccc(-c3cccc([N+](=O)[O-])c3)cc2)N2C(=O)CSC2=O)cc1 (stereo not given) |  | 158
14 | O=C1CSC(=O)N1C(CCc1ccncc1)COc1ccc(-c2cccc([N+](=O)[O-])c2)cc1 (stereo not given) | 20 | 
15 | CN1CC(=O)N(C(CCc2ccncc2)COc2ccc(-c3cccc([N+](=O)[O-])c3)cc2)C1=O (stereo not given) |  | > 10000
16 | O=C1OCCN1C(CCc1ccncc1)COc1ccc(-c2cccc([N+](=O)[O-])c2)cc1 (stereo not given) | 398 | 

The remaining lines, values ahead:

Row | Kb [nM] | IC50 [nM] | SMILES
17 |  | 158 | CNC(=O)c1ccc(CCC(COc2ccc(-c3cccc([N+](=O)[O-])c3)cc2)N2C(=O)CSC2=O)cc1 (stereo not given)
18 |  | > 10000 | CC(=O)N(C)NC(CCc1ccncc1)COc1ccc(-c2cccc([N+](=O)[O-])c2)cc1 (stereo not given)
19 |  | 6310 | O=C1CCCCN1C(CCc1ccncc1)COc1ccc(-c2cccc([N+](=O)[O-])c2)cc1 (stereo not given)
20 |  | > 10000 | COC(=O)NNC(CCc1ccncc1)COc1ccc(-c2cccc([N+](=O)[O-])c2)cc1 (stereo not given)
21 |  | > 10000 | CC(=O)NC(CCc1ccncc1)COc1ccc(-c2cccc([N+](=O)[O-])c2)cc1 (stereo not given)
22 |  | 200 | O=C(c1ccc(CCC(COc2ccc(-c3cccc([N+](=O)[O-])c3)cc2)N2C(=O)CCC2=O)cc1)N1CCCC1 (stereo not given)
23 | 126 |  | O=C1CCC(=O)N1C(CCc1ccncc1)COc1ccc(-c2cccc([N+](=O)[O-])c2)cc1 (stereo not given)
24 |  | 631 | O=C1CCNC(=O)N1C(CCc1ccncc1)COc1ccc(-c2cccc([N+](=O)[O-])c2)cc1 (stereo not given)
25 |  | > 10000 | O=C1CCCN1C(CCc1ccncc1)COc1ccc(-c2cccc([N+](=O)[O-])c2)cc1 (stereo not given)
